The nature of data set [1]: Antiproliferative activity against human CRL2351 cells assessed as inhibition of cell proliferation after 5 days by sulforhodamine B assay. The settings on record: 120 h. It is filed as functional, cell-based. The method in brief:
(§1)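 Adherent cells (CRL-2351 breast, CRL-2813 melanoma) in 96-well plates kept 5 days with compound at 0.54–20 μM. Fixed in cold 10% TCA at 4 °C overnight, stained 1 h at RT with 0.057% SRB in 1% acetic acid, unbound dye removed with 1% acetic acid, bound dye dissolved in 10 mM Tris pH 10, absorbance read at 510 nm. IC50 reported.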
In general terms: Sulforhodamine B stains cellular protein and so reports cell mass.

A short description of data set [2]: Antiproliferative activity against human CRL2813 cells assessed as inhibition of cell proliferation after 5 days by sulforhodamine B assay. In kind it is functional, cell-based. The settings on record: CRL2813, 120 h. The method in brief: as §1
Data set [3] addresses Eukaryotic translation initiation factor 4E (Homo sapiens, UniProt P06730). Put plainly: Displacement of N-alpha-fluorescein tagged eIF4G-derived peptide from GST-DN26-eIF4E (unknown origin) by fluorescence polarization assay. Background: Fluorescence polarisation rises when a labelled molecule tumbles more slowly, as on binding a larger partner.
Data set [4] is described as follows: Retention time of the compound by RP-HPLC analysis. It is filed as physicochemical. The method in brief: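 C18 Xbridge column (4.6 mm × 100 mm), 1 mL/min, detection at 254 nm. Mobile phase A 0.1% v/v FA in water, B 0.1% v/v TFA in acetonitrile. Linear gradient usually 0–100% B over 26 min; some runs 50–100% B over 20 min or 30–100% B over 26 min.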

The record followed here is ChEMBL document CHEMBL3286149, “Synthesis of rigidified eIF4E/eIF4G inhibitor-1 (4EGI-1) mimetic and their in vitro characterization as inhibitors of protein-protein interaction” (J Med Chem, 2014).

Sequence of Eukaryotic translation initiation factor 4E (P06730 whole entry): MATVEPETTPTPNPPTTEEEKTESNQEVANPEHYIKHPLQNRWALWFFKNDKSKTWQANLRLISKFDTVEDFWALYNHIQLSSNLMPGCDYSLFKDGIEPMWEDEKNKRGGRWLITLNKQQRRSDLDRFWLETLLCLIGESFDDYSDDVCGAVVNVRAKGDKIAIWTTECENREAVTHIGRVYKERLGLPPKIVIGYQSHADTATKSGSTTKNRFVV

As for `O=C(O)/C(Cc1ccccc1[N+](=O)[O-])=N\Nc1nc(-c2ccc(Cl)c(Cl)c2)cs1`, the results for the IC50 in data set [1] and in data set [2] were 11.6 µM and 15.3 µM, respectively.
For `O=C(O)/C(Cc1ccccc1[N+](=O)[O-])=N/Nc1nc2c(s1)CCc1cc(Cl)c(Cl)cc1-2`, the IC50 in data set [3] stood at 21.5 µM; in data set [1], 4.1 µM; in data set [2] it was 3.8 µM. In data set [4], this molecule gave a Retention_time of 8.37 min.
The corresponding values for `O=C(O)/C(Cc1ccccc1[N+](=O)[O-])=N\Nc1nc2c(s1)CCc1cc(Cl)c(Cl)cc1-2` are 34 µM, > 20 µM, 12 µM and 10.79 min.
In data set [4], `O=C(O)/C(Cc1ccccc1[N+](=O)[O-])=N/Nc1nc2c(s1)CCc1c-2ccc(Cl)c1Cl` gave a Retention_time of 8.69 min. Further, the IC50 turned out to be 4.4 µM in data set [1] and 3.6 µM in data set [2].
Taken in the same sequence, the figures for `O=C(O)/C(Cc1ccccc1[N+](=O)[O-])=N\Nc1nc2c(s1)CCc1c-2ccc(Cl)c1Cl` were 11.39 min, 11.2 µM and 10.6 µM.
Taken in the same sequence, the figures for `O=C(O)/C(Cc1ccccc1[N+](=O)[O-])=N/Nc1nc2c(s1)COc1c-2ccc(Cl)c1Cl` were 11.6 min, 16.6 µM and 5.8 µM.
The corresponding values for `O=C(O)/C(Cc1ccccc1[N+](=O)[O-])=N\Nc1nc2c(s1)COc1c-2ccc(Cl)c1Cl` are 13.6 min, > 20 µM and 12.3 µM.
The molecule `O=C(O)/C(Cc1ccccc1[N+](=O)[O-])=N/Nc1nc2c(s1)COc1cc(Cl)c(Cl)cc1-2` showed a Retention_time in data set [4] of 12.77 min. Further, the IC50 in data set [1] was 5.2 µM; in data set [2] it was 3.1 µM.
The corresponding values for `O=C(O)/C(Cc1ccccc1[N+](=O)[O-])=N\Nc1nc2c(s1)COc1cc(Cl)c(Cl)cc1-2` are 14.74 min, 15.4 µM and 8.7 µM.
Taken in the same sequence, the figures for `O=C(O)/C(Cc1ccccc1[N+](=O)[O-])=N/Nc1nc2c(s1)CSc1cc(Cl)c(Cl)cc1-2` were 10.33 min, 17.6 µM and 5.1 µM.
In the case of `O=C(O)/C(Cc1ccccc1[N+](=O)[O-])=N\Nc1nc2c(s1)CSc1cc(Cl)c(Cl)cc1-2`, the Retention_time in data set [4] was found to be 13.33 min. Besides, the concentration for half-maximal inhibition (IC50) amounted to 17.7 µM in data set [1] and 10.5 µM in data set [2].
Taken in the same sequence, the figures for `O=C(O)/C(Cc1ccccc1[N+](=O)[O-])=N/Nc1nc2c(s1)CSc1c-2ccc(Cl)c1Cl` were 15.66 min, 9.1 µM and 4.5 µM.
The corresponding values for `O=C(O)/C(Cc1ccccc1[N+](=O)[O-])=N\Nc1nc2c(s1)CSc1c-2ccc(Cl)c1Cl` are 18.23 min, 16.7 µM and 7 µM.
The corresponding values for `O=C(O)/C(Cc1ccccc1[N+](=O)[O-])=N/Nc1nc2c(s1)C[S+]([O-])c1cc(Cl)c(Cl)cc1-2` (stereo not drawn) are 9.82 min, > 20 µM and 7.5 µM.
`O=C(O)/C(Cc1ccccc1[N+](=O)[O-])=N\Nc1nc2c(s1)C[S+]([O-])c1cc(Cl)c(Cl)cc1-2` (stereo not drawn): in data set [4], the Retention_time is recorded as 10.38 min. In addition, the IC50 amounted to 10.3 µM in data set [1] and 4.1 µM in data set [2].
Taken in the same sequence, the figures for `O=C(O)/C(Cc1ccccc1[N+](=O)[O-])=N/Nc1nc2c(s1)C[S+]([O-])c1c-2ccc(Cl)c1Cl` (stereo not drawn) were 8.74 min, > 20 µM and 11.2 µM.
The corresponding values for `O=C(O)/C(Cc1ccccc1[N+](=O)[O-])=N\Nc1nc2c(s1)C[S+]([O-])c1c-2ccc(Cl)c1Cl` (stereo not drawn) are 10.12 min, 19.8 µM and 11.4 µM.
In data set [4], `O=C(O)/C(Cc1ccccc1[N+](=O)[O-])=N/Nc1nc2c(s1)CS(=O)(=O)c1c-2ccc(Cl)c1Cl` gave a Retention_time of 12.41 min.
Same read-out and setting: the same measure for `O=C(O)/C(Cc1ccccc1[N+](=O)[O-])=N\Nc1nc2c(s1)CS(=O)(=O)c1c-2ccc(Cl)c1Cl`: 13.63 min; for `O=C(O)/C(Cc1ccccc1[N+](=O)[O-])=N/Nc1nc2c(s1)CS(=O)(=O)c1cc(Cl)c(Cl)cc1-2`: 11.48 min; for `O=C(O)/C(Cc1ccccc1[N+](=O)[O-])=N\Nc1nc2c(s1)CS(=O)(=O)c1cc(Cl)c(Cl)cc1-2`: 12.41 min.
In data set [4], `COc1cc2c(cc1OC)-c1nc(N/N=C(\Cc3ccccc3[N+](=O)[O-])C(=O)O)sc1CC2` came in with a Retention_time of 10 min. Also, the IC50 in data set [1] was > 20 µM; in data set [2], 12.1 µM.
Molecule `COc1cc2c(cc1OC)-c1nc(N/N=C(/Cc3ccccc3[N+](=O)[O-])C(=O)O)sc1CC2` had a Retention_time in data set [4] of 11.22 min. Further, the concentration for half-maximal inhibition (IC50) in data set [1] and in data set [2] was > 20 µM in each case.
Turning to `COc1ccc2c(c1OC)OCc1sc(N/N=C(\Cc3ccccc3[N+](=O)[O-])C(=O)O)nc1-2`, the Retention_time in data set [4] is recorded as 8.78 min. Further, in data set [2], the half-maximal inhibitory concentration (IC50) is > 20 µM.
In turn, `COc1ccc2c(c1OC)OCc1sc(N/N=C(/Cc3ccccc3[N+](=O)[O-])C(=O)O)nc1-2` showed a Retention_time in data set [4] of 10.38 min.
`COc1cc2c(cc1OC)-c1nc(N/N=C(\Cc3ccccc3[N+](=O)[O-])C(=O)O)sc1CO2` returned a Retention_time in data set [4] of 9.07 min. In data set [2], the IC50 was > 20 µM.
`COc1cc2c(cc1OC)-c1nc(N/N=C(/Cc3ccccc3[N+](=O)[O-])C(=O)O)sc1CO2`: in data set [4], the Retention_time came out at 10.9 min.

Usually IC50 stands for the midpoint of a concentration-inhibition curve.
